A selection: hits, their analogues and other compounds. The true share with any hit is near 2.4%.
Casp6 inh – inhibitors of human caspase-6; purified caspase-6, Z-VEID-R110 cleavage fluorescence; inhibition, % at 12.5 µM; actives 0.53% (n = 350,000); AID 686996;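 active means mean inhibition across replicates at least about 35%, with every replicate also reaching that limit, limit read from the data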
rRNA inh HTS – inhibitors of bacterial rRNA selective over humanized ribosomes; E. coli WT GFP vs humanized-ribosome RFP mutants, fluorescence, 24 h; stronger effect = lower value; DMSO median 0, no signal -100; GFP signal change (wild-type ribosome), % (concentration not given with the values); actives 1.6% (n = 350,000); AID 720706;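 active means significant combined selectivity score with lowered wild-type GFP, culture density cut under 30%, mutant RFP and density less affected; inactive means any of these conditions unmet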
ERAP1 HTS inh – ERAP1 (human) enzyme inhibition | AID 652197 | actives 0.15% (n = 340,000) | Q9NZ08 | inhibition, % at 10.7 µM | recombinant ERAP1, Leu-AMC fluorescence, 60 min;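 active means mean replicate inhibition of at least 30%, or all replicates individually reaching that 30% level; inactive means mean below 30% and not every replicate reaching it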
Target sequence (Q9NZ08 whole entry, looked up): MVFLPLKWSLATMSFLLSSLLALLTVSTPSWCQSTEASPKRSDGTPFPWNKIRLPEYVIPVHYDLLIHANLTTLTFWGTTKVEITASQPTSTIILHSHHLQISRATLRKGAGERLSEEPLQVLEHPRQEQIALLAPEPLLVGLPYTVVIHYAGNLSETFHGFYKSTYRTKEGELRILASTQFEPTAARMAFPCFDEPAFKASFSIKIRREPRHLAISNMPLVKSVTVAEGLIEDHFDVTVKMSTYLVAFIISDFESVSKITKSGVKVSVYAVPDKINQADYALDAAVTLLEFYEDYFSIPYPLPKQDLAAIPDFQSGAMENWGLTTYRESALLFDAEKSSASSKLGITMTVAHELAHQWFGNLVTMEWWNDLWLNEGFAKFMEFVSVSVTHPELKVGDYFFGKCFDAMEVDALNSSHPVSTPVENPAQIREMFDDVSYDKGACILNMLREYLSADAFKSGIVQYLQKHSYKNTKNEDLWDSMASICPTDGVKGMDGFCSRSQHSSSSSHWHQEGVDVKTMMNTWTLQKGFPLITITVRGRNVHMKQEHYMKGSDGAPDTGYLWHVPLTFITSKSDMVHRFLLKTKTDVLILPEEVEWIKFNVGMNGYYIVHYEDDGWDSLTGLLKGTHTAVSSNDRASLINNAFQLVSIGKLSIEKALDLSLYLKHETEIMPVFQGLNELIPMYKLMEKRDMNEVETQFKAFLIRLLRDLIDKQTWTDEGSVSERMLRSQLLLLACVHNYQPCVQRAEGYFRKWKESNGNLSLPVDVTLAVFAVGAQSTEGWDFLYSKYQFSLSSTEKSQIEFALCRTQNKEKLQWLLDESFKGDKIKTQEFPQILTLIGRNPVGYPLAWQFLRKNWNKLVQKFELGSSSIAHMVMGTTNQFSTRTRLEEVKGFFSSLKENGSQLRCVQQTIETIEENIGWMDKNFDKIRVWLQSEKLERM
S100A4 MyoIIA – inhibitors of human S100A4 binding to myosin IIA peptide; S100A4/TAMRA-MyoIIA peptide fluorescence polarization; actives 0.14% (n = 360,000); inhibition, % at 10.7 µM; AID 652163;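 active means mean inhibition of at least 70% across replicates, with every replicate also reaching that level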
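Test system: S100A4 monomer protein; Medium: HEPES pH 7.2 with CaCl2, KCl, NaCl, DTT, Triton; Probe or stimulus: TAMRA-labelled myosin IIA heavy-chain peptide probe, 5 nM; Doses: one dose per compound; Times: polarization read 5 min after assay mix addition, stable 5–60 min; Benchmarks: neutral control DMSO, positive control TFP.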
ARNT TACC3 PPI – ARNT/TACC3 interaction disruption; AlphaScreen His-ARNT PAS-B/GST-TACC3 binding, luminescence; TACC3 fragment carries E629A point mutation; inhibition, % at 9.99 µM; actives 0.66% (n = 390,000); AID 623870;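 active means mean inhibition of replicates at least 50% and at least half of replicates each reaching 50%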
PGC1a acetyl inh – lowers PGC1a acetylation signal in U2OS cells; AlphaScreen anti-acetyl-lysine; with virally co-expressed GCN5 acetyltransferase; inhibition, % at 15.6 µM; actives 0.17% (n = 350,000);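 active means every replicate shows inhibition of at least 40%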
Numbers stand for hits; . = inactive; / = no result shown; + = active, no number.

SMILES | Casp6 inh | rRNA inh HTS | ERAP1 HTS inh | S100A4 MyoIIA | ARNT TACC3 PPI | PGC1a acetyl inh
O=C(CN1CCN(S(=O)(=O)N2CCOCC2)CC1)Nc1ccc(Cl)c(Cl)c1 | . | . | 122 | . | . | /
O=C(COC(=O)c1ccccc1Br)NCCC1=CCCCC1 | . | -50.7 | . | . | . | .
COc1ccc(CCNc2nc(-c3ccc(O)cc3)cs2)cc1OC | . | . | . | . | . | .
O=C(CC1CC1)N1[C@H](CO)[C@@H](c2ccccc2)C12CN(Cc1ccncc1)C2 | . | . | . | . | / | .
COc1cc2ccc(=O)oc2cc1O | . | . | 74 | . | . | .
CCC(=O)N1C[C@H](C)[C@@H](OC)CN(C)C(=O)c2ccc(NC(=O)c3cc(C)on3)cc2OC[C@@H]1C | / | . | / | / | . | .
O=C(NC[C@H]1CC[C@@H]2[C@@H](CN2Cc2ccc(Oc3ccccc3)cc2)O1)C1CCOCC1 | . | / | . | . | / | .
Cc1cccc(NC(=O)/C(C#N)=C\c2cc(C)n(-c3ccc(C(=O)O)cc3)c2C)c1 | . | -28 | . | . | . | /
COc1ccc(C2N(c3ccccc3)C(=O)C2(F)F)cc1OC (stereo unspecified) | . | -22.9 | . | . | . | .
COc1ccccc1-c1cc(-c2ccccc2)nc(SCC(=O)O)c1C#N | . | . | 42.3 | . | . | .
O=C(NCC1CCCO1)C(=O)N/N=C/c1ccc(O)c(Cl)c1 (stereo unspecified) | . | . | . | . | . | .
CCCCn1nc(C(=O)NCC2COc3ccccc3O2)c2ccccc2c1=O (stereo unspecified) | . | -36.1 | . | . | . | .
CCN1/C(=C/c2ccc3cc(C)ccc3[n+]2CC)Sc2ccccc21 | . | . | . | . | . | /
COc1ccccc1NC(=O)c1ccc(NC(=O)c2ccco2)cc1 | . | . | . | . | . | /
CN(CC(=O)N1CCN(Cc2ccccc2)CC1)S(=O)(=O)c1cccc2nsnc12 | . | . | . | . | / | /
C(#CSCc1ccccc1)SCc1ccccc1 | . | . | . | . | / | .
CCc1c(C)c2cc(Cl)c(O)c(CN3CCCC3)c2oc1=O | . | . | 36 | . | . | .
C[C@H]1CCCCO[C@@H](CN(C)C(=O)C2CCCCC2)[C@@H](C)CN([C@@H](C)CO)C(=O)c2cc(NC(=O)NC3CCCCC3)ccc2O1 | . | . | . | . | . | .
COc1ccc(C2OC(=O)Cc3cc(OC)c(OC)cc32)cc1 (stereo unspecified) | . | . | . | . | . | .
CCn1c(=O)c([N+](=O)[O-])c(N2CCN(Cc3ccc4c(c3)OCO4)CC2)c2ccccc21 | . | -24 | / | . | . | /
COc1ccc(C#Cc2ccc([C@H]3[C@@H](CO)N4CCCCN(S(=O)(=O)c5cn(C)cn5)C[C@@H]34)cc2)cc1 | . | . | . | . | . | .
c1ccc(OCCSc2nnc3sc4ccccc4n23)cc1 | . | -41.0 | . | . | . | .
CC1Sc2ccc(C(=O)Nc3ccccc3OC(F)F)cc2NC1=O (stereo unspecified) | . | -20.0 | . | . | . | /
Cc1ccc(S(=O)(=O)N(C)C[C@H]2Oc3ccc(NC(=O)Nc4ccccc4)cc3C(=O)N([C@@H](C)CO)C[C@H]2C)cc1 | . | . | . | 102 | . | .
C[C@@H]1CN([C@@H](C)CO)C(=O)c2cc(C#CCN(C)C)cnc2O[C@@H]1CN(C)Cc1cccc(C(=O)O)c1 | . | . | . | . | . | .
SMILES | Casp6 inh | rRNA inh HTS | ERAP1 HTS inh | S100A4 MyoIIA | ARNT TACC3 PPI | PGC1a acetyl inh
CCN(CC)c1ccc2nc3ccc(N)cc3[n+](-c3ccccc3)c2c1 | . | . | . | + | . | .
N[C@@H](C(=O)N[C@@H]1C(=O)N2C(C(=O)O)=C(Cl)CS[C@H]12)c1ccccc1 | . | / | . | . | 40 | .
O=C(NNC(=O)C12CC3CC(CC(C3)C1)C2)c1ccccn1 | . | -43 | . | . | 75 | .
O=C(c1ccccc1)N1CC2(C1)[C@H](c1ccccc1)[C@H](CO)N2Cc1cc(F)ccc1F | . | . | . | . | / | .
O=C1NCC2=C1C(c1ccc(Br)cc1)Nc1ccccc1N2 (stereo unspecified) | / | / | / | / | + | .
CS(=O)(=O)Nc1ccccc1C(=O)NCCSCc1ccccc1 | . | . | . | . | . | .
O=C(N[C@@H]1CC[C@@H](CCn2cc(C3CC3)nn2)O[C@@H]1CO)c1cccnc1 | . | . | . | . | . | .
O=C(OCc1cccc(F)c1)c1ccc2c(=O)n3c(nc2c1)CCC3 | . | -24 | . | . | . | .
Cc1cc2c(cc1C)C(=O)C(Br)=C(N)C2=O | 74 | . | . | . | . | .
c1ccc(Cn2ncc3c(Nc4ccccc4)ncnc32)cc1 | . | -27 | . | . | . | /
C[C@@H]1CCCCO[C@H](CN(C)C(=O)Nc2ccc(F)cc2)[C@H](C)CN([C@@H](C)CO)C(=O)c2cc(NC(=O)Cc3ccccc3)ccc2O1 | . | . | . | . | . | .
O=C([C@@H]1[C@@H](CO)[C@@H]2Cn3c(cccc3=O)[C@@H]2N1CCC(F)(F)F)N1CCCCC1 | . | . | . | . | 9.3 | /
O=C(c1cc(-c2ccc(Br)cc2)nc2ccccc12)N1CCC1 | . | -25 | . | . | . | .
FC(F)Sc1ccc(-n2cc(-c3ccc(Cl)cc3)[n+]3c2CCC3)cc1 | / | / | / | / | . | /
Cc1cc(C(=O)COC(=O)c2cc(Cl)c(O)c(Cl)c2)c(C)n1C | 57.8 | / | . | . | . | .
CC(=O)Oc1c(C(C)C)cc(N(C(C)=O)c2ccccc2)cc1C(C)C | . | -22 | . | . | . | /
O=C(c1ccccc1)c1cccc(C(=O)c2ccccc2)c1 | / | / | / | / | . | .
C[C@H]1CCCCO[C@H](CN(C)C(=O)Nc2ccc(F)cc2)[C@@H](C)CN([C@@H](C)CO)C(=O)c2cc(NC(=O)Cc3ccccc3)ccc2O1 | 43.1 | . | . | . | . | .
CC(C)Oc1cc(F)ccc1-c1cc(C(=O)NCC2CCCCC2)[nH]n1 | . | . | . | . | / | .
Cc1ccc(-c2nnc(NC(=O)c3ccco3)o2)c(C)c1 | . | -24.5 | . | . | . | /
O=C(Nc1cccc(Cl)c1)N[C@@H]1CC[C@H](CCn2cc(Cc3ccccc3)nn2)O[C@@H]1CO | . | . | . | . | . | .
CC(=NNC(=S)N1CCN(c2ccccn2)CC1)c1nccs1 | / | / | / | / | 66.2 | /
O=C(N/N=C/c1cccc(O)c1)c1ccccc1O | 48.7 | . | . | . | . | .
C[C@@H]1CN([C@@H](C)CO)C(=O)c2c(c3ccccc3n2C)-c2ccccc2CO[C@@H]1CN(C)C(=O)[C@H](C)c1ccccc1 | . | . | . | . | / | .
S=C(c1ccc(-c2cccc(Cl)c2)o1)N1CCOCC1 | . | . | . | . | . | .
CN(Cc1c(C(=O)N/N=C/c2ccc(O)cc2)nnn1-c1nonc1N)c1ccccc1 | . | -27.3 | . | . | . | .
CCc1nnc(N/N=C/c2ccccc2F)n1N | . | . | . | . | . | /
Cc1cc(C)n(S(=O)(=O)c2ccc(F)cc2)n1 | . | . | . | . | . | .

Source: PubChem BioAssay
